Reference: ChEMBL document CHEMBL1130115 (J Med Chem, 1997)

Tests used:
[1] = molecular target: Adenosine receptor A2a (Rattus norvegicus) (UniProt P30543); test: Displacement of specific [3H]-CGS- 21680 binding at adenosine A2A receptor in rat striatal membranes.; type: cell membranes; parameters: concentration or dose not given beside the values; settings: Membrane; concentration not given here
[2] = molecular target: T1, Adenosine receptor A1 (Rattus norvegicus) (UniProt P25099); test: Displacement of specific [3H](R)-PIA binding at Adenosine A1 receptor from rat brain membranes; type: cell membranes; parameters: concentration or dose not given beside the values; settings: Membrane; concentration not given here
T1 sequence (whole entry): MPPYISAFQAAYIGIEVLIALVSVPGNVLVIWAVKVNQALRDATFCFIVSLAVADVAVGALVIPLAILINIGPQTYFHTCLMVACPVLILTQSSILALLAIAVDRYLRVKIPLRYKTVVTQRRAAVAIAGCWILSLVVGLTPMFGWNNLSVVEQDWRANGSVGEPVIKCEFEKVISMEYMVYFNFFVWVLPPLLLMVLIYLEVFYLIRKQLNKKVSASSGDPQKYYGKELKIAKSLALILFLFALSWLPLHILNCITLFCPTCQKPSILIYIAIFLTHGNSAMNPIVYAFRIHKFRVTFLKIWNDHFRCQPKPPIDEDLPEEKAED

Adenosine receptor A1 = molecular target: T2, Adenosine receptor A1 (Rattus norvegicus, UniProt P25099); test: Displacement of specific [3H](R)-PIA binding at adenosine A1 receptor from rat brain membranes.; type: cell membranes, Membrane
T2 sequence (P25099 whole entry): T1 sequence (whole entry)

Adenosine receptor A3 = molecular target: T3, Adenosine receptor A3 (Homo sapiens, UniProt P0DMS8); test: Displacement of specific [125I]AB-MECA binding at human adenosine A3 receptor.
T3 sequence (P0DMS8 whole entry): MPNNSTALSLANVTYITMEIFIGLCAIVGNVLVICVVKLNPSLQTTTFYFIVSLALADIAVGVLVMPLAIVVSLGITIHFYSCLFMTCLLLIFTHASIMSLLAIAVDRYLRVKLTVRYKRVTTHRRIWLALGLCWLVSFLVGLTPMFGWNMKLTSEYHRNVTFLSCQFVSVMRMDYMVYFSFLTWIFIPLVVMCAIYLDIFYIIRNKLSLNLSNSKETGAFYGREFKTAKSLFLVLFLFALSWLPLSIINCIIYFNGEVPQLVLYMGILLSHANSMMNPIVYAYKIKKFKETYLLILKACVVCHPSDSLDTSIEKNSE

[3] = molecular target: T4, Adenosine receptor A3 (Homo sapiens) (UniProt P0DMS8); test: Displacement of [125I]AB-MECA binding at human Adenosine A3 receptor at 10e-7 M
T4 sequence (whole entry): T3 sequence (P0DMS8 whole entry)
Outline: (§1)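 Nonspecific binding defined with 100 µM (R)-PIA. Compounds dissolved in DMSO, ≤2% in assay. Stopped by rapid filtration over GF/B filters with three buffer rinses; result given as % specific binding displaced at the stated concentration.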

[4] = molecular target: T1, Adenosine receptor A1 (Rattus norvegicus); test: Displacement of specific [3H](R)-PIA binding at Adenosine A1 receptor from rat brain membranes at the concentration of 10e-4 M; type: cell membranes; settings: Membrane
Outline: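 [3H](R)-PIA binding to rat cerebral cortex membranes with adenosine deaminase (3 units/mL) present in preparation, 30 min 30 °C preincubation and incubation. Result given as % of specific binding displaced at 10^-4 M.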

Adenosine receptor A2a = Adenosine receptor A2a (Rattus norvegicus, UniProt P30543); test: Displacement of specific [3H]-CGS- 21680 binding at Adenosine A2A receptor in rat striatal membranes.; type: cell membranes, Membrane
[5] = molecular target: T4, Adenosine receptor A3 (Homo sapiens); test: Displacement of [125I]AB-MECA binding at human Adenosine A3 receptor at 10e-5 M; outline: as §1
[6] = molecular target: Adenosine receptor A2a (Rattus norvegicus) (UniProt P30543); test: Displacement of specific [3H]-CGS- 21680 binding at Adenosine A2A receptor in rat striatal membranes at the concentration of 10e-4 M; type: cell membranes; settings: Membrane
Outline: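 [3H]CGS 21680 binding to rat striatal membranes, with adenosine deaminase (3 units/mL) during preparation, 30 min 30 °C preincubation and incubation. Reported as % of specific binding displaced at 10^-4 M.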

Homo sapiens = species: Homo sapiens; test: Selectivity ratio measured as the Ki value of rat A1 receptor to that of hA3 receptor.

Adenosine receptor A2a, sequence (P30543 whole entry): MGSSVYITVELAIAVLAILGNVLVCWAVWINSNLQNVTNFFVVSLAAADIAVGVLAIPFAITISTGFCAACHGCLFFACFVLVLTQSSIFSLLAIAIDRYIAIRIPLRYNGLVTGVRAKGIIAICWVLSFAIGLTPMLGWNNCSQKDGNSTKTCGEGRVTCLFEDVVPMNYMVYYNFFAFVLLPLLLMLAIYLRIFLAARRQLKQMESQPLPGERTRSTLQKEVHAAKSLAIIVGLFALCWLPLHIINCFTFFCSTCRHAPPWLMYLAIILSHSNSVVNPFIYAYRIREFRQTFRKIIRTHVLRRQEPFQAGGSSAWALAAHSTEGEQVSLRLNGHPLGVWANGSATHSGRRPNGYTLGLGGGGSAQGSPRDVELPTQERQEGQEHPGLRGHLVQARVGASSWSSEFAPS
Adenosine receptor A2a (Rattus norvegicus), sequence (P30543 whole entry): as above

SMILES: CCO/C(O)=C1\C(C)=NC(c2ccccc2)=C(C(=O)OCC(OC)c2ccccc2)C1C#Cc1ccccc1 (centres undefined)
- inhibition [1]: 33%

SMILES: CCNC(=O)C1=C(C)NC(c2ccccc2)=C(C(=O)OCC)C1C#Cc1ccccc1 (centres undefined)
- inhibition [1]: 19%

SMILES: CCO/C(O)=C1\C(C)=NC(c2ccccc2)=C(C(=O)OCc2ccc(C(=O)OCC(Cl)(Cl)Cl)cc2)C1C#Cc1ccccc1 (centres undefined)
- inhibition [1]: 11%
- inhibition [2]: 33%

SMILES: CCOC(=O)C1=C(c2ccccc2)N=C(C)/C(=C(/O)OCC)C1C#Cc1ccc([N+](=O)[O-])cc1 (centres undefined)
- inhibition [1]: 24%

SMILES: CCOC(=O)C1=C(c2ccccc2)N=C(C)/C(=C(/O)OCC)C1c1ccco1 (centres undefined)
- inhibition [1]: 45%

SMILES: CCOCN1C(C)=C(C(=O)OCC)C(C#Cc2ccccc2)C(C(=O)O)=C1c1ccccc1 (centres undefined)
- Ki (Adenosine receptor A1): 19.1 µM
- Ki (Adenosine receptor A3): > 100 µM
- inhibition [1]: 36%

SMILES: CCCO/C(O)=C1\C(C)=NC(c2ccccc2)=C(C(=O)OCc2ccccc2)C1C#Cc1ccccc1 (centres undefined)
- inhibition [1]: 16%
- inhibition [2]: 21%

SMILES: CCO/C(O)=C1\C(C)=NC(c2ccccc2)=C(C(=O)OCc2ccc(C(=O)NCCN)cc2)C1C#Cc1ccccc1 (centres undefined)
- Displacement [3]: < 10%
- inhibition [1]: 39%
- inhibition [2]: 68%

SMILES: CCO/C(O)=C1\C(C)=NC(c2ccccc2)=C(C(=O)OCc2cccc(I)c2)C1C#Cc1ccccc1 (centres undefined)
- inhibition [1]: 19%
- inhibition [2]: 14%

SMILES: CCOC(=O)C1=C(C)N(COC)C(c2ccccc2)=C(C(=O)OCC[Si](C)(C)C)C1C#Cc1ccccc1 (centres undefined)
- Displacement [4]: < 10%
- inhibition [1]: 27%

SMILES: CCOC(=O)C1=C(c2ccccc2)N=C(C)/C(=C(/O)SCC)C1C#Cc1ccccc1 (centres undefined)
- Ki (Adenosine receptor A2a): 5.15 µM

SMILES: CCO/C(O)=C1\C(C)=NC(c2ccccc2)=C(C(=O)O)C1C#Cc1ccccc1 (centres undefined)
- inhibition [1]: 16%
- Displacement [5]: < 10%

SMILES: CCO/C(O)=C1\C(C)=NC(c2ccccc2)=C(C(=O)OCCc2ccccc2)C1C#Cc1ccccc1 (centres undefined)
- Displacement [6]: < 10%
- Displacement [4]: < 10%

SMILES: CCOCN1C(C)=C(C(=O)OCC)C(C#Cc2ccccc2)C(C(=O)OCC[Si](C)(C)C)=C1c1ccccc1 (centres undefined)
- inhibition [1]: 19%
- inhibition [2]: 13%

SMILES: CCOC(=O)C1=C(c2ccccc2)NC(C)=C(C(C)=O)C1C#Cc1ccccc1 (centres undefined)
- inhibition [1]: 17%

SMILES: CCOC(=O)C1=C(c2ccccc2)N=C2CCCC(O)=C2C1C#Cc1ccccc1 (centres undefined)
- inhibition [1]: 22%

SMILES: CCNC(=O)C1=C(c2ccccc2)N=C(C)/C(=C(/O)OCC)C1C#Cc1ccccc1 (centres undefined)
- inhibition [1]: 47%

SMILES: Cc1ccc(-c2oc3ccc(Cl)cc3c(=O)c2Cl)c(OC(C)C)c1
- Ki (Adenosine receptor A1): 100 µM
- Ki (Adenosine receptor A2a): > 100 µM

SMILES: COC(=O)C1=C2C=CN(C)C=C2c2nc(-c3ccccc3)nn2C1
- Ki (Adenosine receptor A3): 0.013 µM

SMILES: CCOC(=O)C1=C(c2ccccc2)N=C(C)/C(=C(/O)OCC)C1C#Cc1ccccc1 (centres undefined)
- inhibition [1]: 26%

SMILES: CCOC(=O)C1=C(c2ccccc2)N=C(C)/C(=C(/O)OCC)C1c1cc2ccccc2o1 (centres undefined)
- Displacement [6]: < 10%

SMILES: CCOC(=O)C1=C(C(F)(F)F)N=C(C)/C(=C(/O)OCC)C1C#Cc1ccccc1 (centres undefined)
- inhibition [1]: 25%

SMILES: CCO/C(O)=C1\C(C)=NC(c2ccccc2)=C(C(=O)OCc2ccc([N+](=O)[O-])cc2)C1C#Cc1ccccc1 (centres undefined)
- Displacement [6]: < 10%
- inhibition [2]: 29%

SMILES: CCO/C(O)=C1\C(C)=NC(c2ccccc2)=C(C(=O)OC(C)(C)C)C1C#Cc1ccccc1 (centres undefined)
- inhibition [1]: 27%

SMILES: CCOC(=O)C1=C(c2ccccc2)N=C(C)/C(=C(/O)OC(C)(C)C)C1C#Cc1ccccc1 (centres undefined)
- inhibition [1]: 20%

SMILES: CCOC(=O)C1=C(C)N=C(C)/C(=C(/O)OCC)C1c1cccs1 (centres undefined)
- inhibition [1]: 25%

SMILES: CCO/C(O)=C1\C(C)=NC(c2ccccc2)=C(C(=O)OCc2cccc([N+](=O)[O-])c2)C1C#Cc1ccccc1 (centres undefined)
- Displacement [6]: < 10%
- inhibition [2]: 28.2%

SMILES: CCO/C(O)=C1\C(C)=NC(c2ccccc2)=C(C(=O)OCc2ccccc2C)C1C#Cc1ccccc1 (centres undefined)
- inhibition [1]: 13%
- inhibition [2]: 16%

SMILES: CCOC(=O)C1=C(c2ccccc2)N=C(C)/C(=C(/O)OCC)C1c1ccccn1 (centres undefined)
- inhibition [1]: 25%

SMILES: CCO/C(O)=C1\C(C)=NC(c2ccccc2)=C(C(=O)OCc2cc(C(F)(F)F)cc(C(F)(F)F)c2)C1C#Cc1ccccc1 (centres undefined)
- Displacement [4]: < 10%
- inhibition [1]: 29%

SMILES: CCO/C(O)=C1\C(C)=NC(c2ccccc2)=C(C(=O)OCc2ccc(C)cc2)C1C#Cc1ccccc1 (centres undefined)
- Displacement [4]: < 10%
- inhibition [1]: 17%

SMILES: CCO/C(O)=C1\C(C)=NC(c2ccccc2)=C(C(=O)OCc2ccccc2)C1C#Cc1ccccc1 (centres undefined)
- Displacement [6]: < 10%

SMILES: CCOC(=O)C1=C(C)NC(C)=C(C(=O)OC)C1C#Cc1ccccc1 (centres undefined)
- Selectivity ratio (Homo sapiens): 5.7

SMILES: C=CCO/C(O)=C1\C(C)=NC(c2ccccc2)=C(C(=O)OCC)C1/C=C/c1ccc([N+](=O)[O-])cc1 (centres undefined)
- Displacement [4]: < 10%
- inhibition [1]: 15%

SMILES: CCO/C(O)=C1\C(C)=NC(c2ccccc2)=C(C(=O)OCc2ccc(C(F)(F)F)cc2)C1C#Cc1ccccc1 (centres undefined)
- inhibition [1]: 15%
- inhibition [2]: 32%

SMILES: CCOC(=O)C1=C(c2ccccc2)N=C(C)/C(=C(/O)OCC)C1c1cccs1 (centres undefined)
- inhibition [1]: 36%

SMILES: CCOC(=O)C1=C(c2ccccc2)N=C(C)/C(=C(/O)OCC)C1c1ccncc1 (centres undefined)
- Ki (Adenosine receptor A2a): 44.7 µM

SMILES: CCOC(=O)C1=C(c2ccccc2)N=C(C)/C(=C(/O)OCc2ccccc2)C1C#Cc1ccccc1 (centres undefined)
- Displacement [6]: < 10%
- inhibition [2]: 24%

SMILES: CCOC(=O)C1=C(c2ccccc2)N=C(C)/C(=C(/O)OCC)C1c1cccnc1 (centres undefined)
- inhibition [1]: 40%

SMILES: CCO/C(O)=C1\C(C)=NC(c2ccccc2)=C(C(=O)SCC)C1C#Cc1ccccc1 (centres undefined)
- inhibition [1]: 17%

SMILES: CCO/C(O)=C1\C(C)=NC(c2ccccc2)=C(C(=O)OCc2cccc(C)c2)C1C#Cc1ccccc1 (centres undefined)
- Displacement [4]: < 10%
- inhibition [1]: 16%

SMILES: CCO/C(O)=C1\C(C)=NC(c2ccccc2)=C(C(=O)OCc2cc([N+](=O)[O-])cc([N+](=O)[O-])c2)C1C#Cc1ccccc1 (centres undefined)
- inhibition [1]: 40%
- inhibition [2]: 20%

SMILES: CCOC(=O)C1=C(c2ccccc2)N=C(C)/C(=C(/O)OCC)C1C#Cc1cccc(C)c1 (centres undefined)
- Displacement [6]: < 10%
- inhibition [2]: 41%

SMILES: CCOC(=O)C1=C(c2ccccc2)N=C(C)/C(=C(/O)OCC)C1c1ccccc1 (centres undefined)
- Displacement [6]: < 10%

SMILES: CCOC(=O)C1=C(c2ccccc2)N=C(C)/C(=C(/O)OCC)C1/C=C/c1ccc(N)cc1 (centres undefined)
- inhibition [1]: 26%

SMILES: CCO/C(O)=C1\C(CC)=NC(c2ccccc2)=C(C(=O)OCc2ccccc2)C1C#Cc1ccccc1 (centres undefined)
- Displacement [6]: < 10%
- inhibition [2]: 25%

SMILES: CCO/C(O)=C1\C(C)=NC(c2ccccc2)=C(C(=O)OCCCc2ccccc2)C1C#Cc1ccccc1 (centres undefined)
- Displacement [6]: < 10%
- Displacement [4]: < 10%

SMILES: CCO/C(O)=C1\C(C)=NC(c2ccccc2)=C(C(=O)OCC[Si](C)(C)C)C1C#Cc1ccccc1 (centres undefined)
- inhibition [1]: 18%

SMILES: CCNC(=O)C1=C(c2ccccc2)N(COCC)C(C)=C(C(=O)OCC)C1C#Cc1ccccc1 (centres undefined)
- inhibition [1]: 35%
